The values that follow come from ChEMBL document CHEMBL1133668, “Synthesis and antiviral activity of novel anti-VZV 5-substituted uracil nucleosides with a cyclopropane sugar moiety” (J Med Chem, 2000).

Test [1] concerns HEL. Nature of the test: Tested for Antiherpetic activity against VZV from Kawaguchi strain in HEL cell lines. The class given is functional, cell-based. The settings on record: Homo sapiens.
Test [2] relates to HEL. Kind of test: Tested for Antiherpetic activity against VZV from clinical isolates of HEL cell lines.(average of 11 isolates). The class given is functional, cell-based. The settings on record: Homo sapiens.
The test system of test [3] is MRC5. Nature of the test: Tested for Antiherpetic activity against HSV-1 from Tomioka strain in MRC-5 cell lines. The class given is functional, cell-based. The following applies: Homo sapiens. The gist of the method:
(§1)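 Plaque reduction assay in MRC-5 cells, with HSV-1 Tomioka or HSV-2 strain 186 as the challenge virus. […] MRC-5 cells came from a commercial source.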

Test [4] relates to MRC5. Kind of test: Tested for Antiherpetic activity against HSV-2 from 186 strain in MRC-5 cell lines. The class given is functional, cell-based. The settings on record: Homo sapiens. The essentials: as §1
Test [5] relates to HEL. Kind of test: Tested for inhibitory activity against Varicella zoster virus(VZV) by plaque reduction assay using HEL cells. The class given is functional, cell-based. The following applies: Homo sapiens. In general terms: Plaque reduction counts the foci of infection that form in a cell layer.
A further test relates to Vero. Kind of test: Tested for cytotoxicity in vero cells, activity is expressed as CC50. The class given is functional. The following applies: Chlorocebus sabaeus.
A short description of test [6]: Tested for inhibitory activity against Herpes simplex virus type-1(HSV-1), activity is expressed as IC50. The class given is functional.
For test [7], the system named is MRC5. Nature of the test: Tested for Antiherpetic activity against VZV from clinical isolates of MRC-5 cell lines.(average of six isolates). The class given is functional, cell-based. The settings on record: Homo sapiens.

In brackets after ≈: the same amount, converted by molar mass.

Regarding `Nc1nc(O)c2ncn(CCC(CO)CO)c2n1` [PENCICLOVIR], the IC50 with HEL [1] was found to be 5.6 µg/mL (≈ 22.1 µM); with HEL [2] it was 10 µg/mL (≈ 39.5 µM); in the test with MRC5 [3] it was 0.54 µg/mL (≈ 2.13 µM); in the test on MRC5 [4], 1.2 µg/mL (≈ 4.74 µM).
Regarding `O=c1[nH]c(=O)n(CC2(CO)CC2CO)cc1Cl` (configuration not stated), the IC50 in the test with HEL [5] was more than 100 µg/mL; in test [6], 295 µg/mL (≈ 1130 µM). Besides, the CC50 in the test on Vero was more than 500 µg/mL.
In the case of `O=c1ccn(CC2(CO)CC2CO)c(=O)[nH]1` (configuration not stated), the IC50 is more than 100 µg/mL in the test on HEL [5] and more than 500 µg/mL in test [6]. Moreover, in the test with Vero, the CC50 was more than 500 µg/mL.
Take `O=c1[nH]c(=O)n(CC2(CO)CC2CO)cc1I` (configuration not stated): the IC50 worked out at 9.3 µg/mL (≈ 26.4 µM) in the test on HEL [5] and 90 µg/mL (≈ 256 µM) in test [6]. In the test on Vero, this molecule showed a CC50 of more than 500 µg/mL.
With `C#Cc1cn(CC2(CO)CC2CO)c(=O)[nH]c1=O` (configuration not stated), the IC50 with HEL [5] is more than 100 µg/mL; in test [6] it was 310 µg/mL (≈ 1240 µM). In the test with Vero, this molecule gave a CC50 of more than 500 µg/mL.
As for `Cc1cn(CC2(CO)CC2CO)c(=O)[nH]c1=O` (configuration not stated), the results for the IC50 (with HEL [5]; in test [6]) were more than 100 µg/mL and more than 500 µg/mL, respectively. This molecule showed a CC50 in the test with Vero of more than 500 µg/mL.
Consider `O=c1[nH]c(=O)n(CC2(CO)CC2CO)cc1/C=C/Cl` (configuration not stated), for which the IC50 with HEL [5] is 0.07 µg/mL (≈ 0.244 µM); in test [6] it was 4.3 µg/mL (≈ 15 µM). In addition, in the test with Vero, the CC50 is more than 500 µg/mL.
`O=c1[nH]c(=O)n([C@@H]2O[C@H](CO)[C@@H](O)[C@H]2O)cc1/C=C/Br`: the figures for the concentration for half-maximal inhibition (IC50) in the test with MRC5 [3] and with MRC5 [7] were 0.14 µg/mL (≈ 0.401 µM) and 0.00031 µg/mL (≈ 0.000888 µM), respectively.
With `Nc1nc2c(ncn2COCCO)c(=O)[nH]1` [ACYCLOVIR], the half-maximal inhibitory concentration (IC50) in the test with MRC5 [3] was found to be 0.29 µg/mL (≈ 1.29 µM); with MRC5 [4] it was 0.25 µg/mL (≈ 1.11 µM); in test [6] it was 0.81 µg/mL (≈ 3.6 µM). Besides, the CC50 in the test on Vero is 820 µg/mL (≈ 3640 µM).
With `O=c1[nH]c(=O)n(CC2(CO)CC2CO)cc1/C=C/Br` (configuration not stated), the IC50 with HEL [1] is 0.027 µg/mL (≈ 0.0815 µM); in the test on HEL [2], 0.097 µg/mL (≈ 0.293 µM); in the test with HEL [5], 0.027 µg/mL (≈ 0.0815 µM); in the test with MRC5 [3], 0.77 µg/mL (≈ 2.33 µM); in the test with MRC5 [4], more than 100 µg/mL; in the test with MRC5 [7], 0.035 µg/mL (≈ 0.106 µM). The IC50 in test [6] was 14.5 µg/mL (≈ 43.8 µM). The molecule also yielded a CC50 with Vero of more than 500 µg/mL.
With `Nc1nc(O)c2ncn(C[C@]3(CO)C[C@H]3CO)c2n1`, the IC50 turned out to be 0.67 µg/mL (≈ 2.53 µM) in the test on HEL [1]; 0.67 µg/mL (≈ 2.53 µM) in the test on HEL [5]; 0.0093 µg/mL (≈ 0.0351 µM) in the test on MRC5 [3]; 0.12 µg/mL (≈ 0.452 µM) in the test with MRC5 [4]; 0.21 µg/mL (≈ 0.792 µM) with MRC5 [7]; 0.02 µg/mL (≈ 0.0754 µM) in test [6]. The molecule also gave a CC50 with Vero of 240 µg/mL (≈ 905 µM).
In the case of `O=c1[nH]c(=O)n(CC2(CO)CC2CO)cc1F` (configuration not stated), the IC50 was more than 100 µg/mL with HEL [5] and more than 500 µg/mL in test [6]. In addition, the CC50 in the test on Vero was more than 500 µg/mL.
On to `O=c1[nH]c(=O)n(CC2(CO)CC2CO)cc1Br` (configuration not stated), for which the IC50 with HEL [5] worked out at 97 µg/mL (≈ 318 µM); in test [6] it was 215 µg/mL (≈ 705 µM). The same molecule displayed a CC50 in the test on Vero of more than 500 µg/mL.
The corresponding values for `O=c1[nH]c(=O)n(CC2(CO)CC2CO)cc1/C=C/I` (configuration not stated) are 0.054 µg/mL (≈ 0.143 µM), 24.6 µg/mL (≈ 65.1 µM) and 330 µg/mL (≈ 873 µM).

The IC50 is the point on the concentration scale where inhibition reaches its midpoint. A higher IC50 goes with a need for much substance. Usually CC50 stands for the concentration that lowers cell viability or growth by half. The low end stands for harm at low concentration, the high end for better tolerance by the cells.
